Test results as given in article PMC8526403 (ACS chemical biology, 2021).
“Also recorded” adds a separate entry of the source.

Columns and labels:
3-OST-4 [1] = biological target: T1, 3-OST-4 (Homo sapiens, UniProt Q9Y661); experiment: Reactivity of 12-mers and HS to 3-OST-4 modification; format: biochemical; settings: 12-mer substrates compared to HS polysaccharide
T1 sequence (Q9Y661 163-456): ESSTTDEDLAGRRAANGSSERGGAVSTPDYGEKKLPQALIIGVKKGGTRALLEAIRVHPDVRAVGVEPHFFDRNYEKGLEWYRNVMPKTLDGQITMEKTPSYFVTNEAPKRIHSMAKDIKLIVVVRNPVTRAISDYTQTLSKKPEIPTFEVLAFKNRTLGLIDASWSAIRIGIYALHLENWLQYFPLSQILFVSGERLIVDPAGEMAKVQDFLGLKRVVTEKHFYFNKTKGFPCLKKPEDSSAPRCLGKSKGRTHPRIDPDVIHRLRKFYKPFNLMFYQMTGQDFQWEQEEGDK
How it was run: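 Each 12-mer (10 μg) was incubated with 3-OST-4 (5 μL of 0.8 mg mL−1 stock) in 100 μL of 50 mM Tris-HCl, pH 7.5. The reaction contained [35S]PAPS (5 μM, 1.2 × 10^5 cpm) and ran 1 h at 37 °C. Product was recovered on DEAE and 35S counted as cpm. A no-substrate reaction served as background.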

[2] = test system: acetaminophen overdosed mice; settings: acetaminophen overdose model; cited from earlier work
factor IIa (FIIa) = factor IIa (FIIa) (Homo sapiens, UniProt P01008); experiment: Anti-FIIa activity; format: biochemical
HMGB1 = biological target: T2, HMGB1 (Mus musculus, UniProt P63158); experiment: Binding of biotinylated oligosaccharides to HMGB1; settings: biotinylated oligosaccharide, mouse liver lysate; for fold increase in binding to HMGB-1 compared to negative control NS6S 8-mer: Western band intensity
T2 sequence (P63158 1-215): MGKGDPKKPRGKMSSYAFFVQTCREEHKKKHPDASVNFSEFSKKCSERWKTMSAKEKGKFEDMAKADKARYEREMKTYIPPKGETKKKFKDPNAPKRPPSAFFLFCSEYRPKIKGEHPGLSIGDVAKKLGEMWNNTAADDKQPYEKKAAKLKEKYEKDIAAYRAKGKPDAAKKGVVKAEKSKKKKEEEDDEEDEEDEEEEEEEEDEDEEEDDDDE
How it was run: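 Biotinylated oligosaccharides (~20 nmol) were mixed with fresh mouse liver lysate containing HMGB1 in 20 mM HEPES, pH 7.2, 100 mM NaCl, 1% BSA. Incubation was overnight at 4 °C. Complexes were captured on streptavidin agarose and washed 5× in 20 mM HEPES/250 mM NaCl, pH 7.2. They were eluted in LDS buffer and blotted with rabbit monoclonal anti-HMGB1 plus HRP secondary. Bands were quantified densitometrically.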

human FXa = human FXa (Homo sapiens, UniProt P01008); experiment: Anti-FXa activity; format: biochemical; settings: for fold increase of anti-FXa IC50 compared to HSoligo 9: ratio of IC50 values; for anti-FXa IC50: with antithrombin, 0–5000 ng/mL
How it was run: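 Human FXa at 50 U/mL in PBS. Test compound dissolved in PBS at 0–5000 ng/mL, preincubated with antithrombin (35 μg/mL) for 2 min at 37 °C. FXa added for 4 min at 37 °C, then diluted S-2765 (1 mg mL−1). A405 read continuously for 5 min. Maximum slope divided by control maximum slope gives % FXa activity.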

tau protein = tau protein (Homo sapiens, UniProt P10636); experiment: Binding of biotinylated oligosaccharides to Cy5-labeled tau; settings: biotinylated oligosaccharide
How it was run: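 Biotinylated oligosaccharides (~10 nmol) were incubated overnight at 4 °C with Cy5-labeled tau (5 μg) in 20 mM HEPES, pH 7.2, 100 mM NaCl, 1% BSA. Complexes were captured on streptavidin agarose and washed 3× in HEPES/250 mM NaCl, then 2× in PBS. Tau was released with heparin lyases II (14 μg) and III (20 μg) over 4 h at RT. Released tau was resolved on 4–12% Bis-Tris gels, read by fluorescence scanning and quantified.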

[3] = test system: acetaminophen overdosed mice; experiment: Hepatoprotection in acetaminophen overdosed mice; format: in vivo, mouse
3-OST-4 [4] = biological target: T1, 3-OST-4; experiment: 3-OST-4 modification of oligosaccharide substrates, anion exchange HPLC analysis; format: biochemical; settings: for sulfation by 3-OST-4 (in words): HPLC analysis of substrate with or without 3-OST-4 modification
How it was run: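 Recombinant human 3-OST-4 (E163–K456) was expressed in Sf9 insect cells and purified on heparin then Ni-Sepharose. Oligosaccharide substrates were incubated overnight at 37 °C with PAPS and 3-OST-4 (0.8 mg mL−1 stock) in 50 mM Tris, pH 7.2, with 2 mM CaCl2. For the 8-mer substrate C, 2 mM MnCl2 was also present. Conversion was followed by anion exchange HPLC.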

tau protein, sequence (P10636 1-441 isoform P10636-8): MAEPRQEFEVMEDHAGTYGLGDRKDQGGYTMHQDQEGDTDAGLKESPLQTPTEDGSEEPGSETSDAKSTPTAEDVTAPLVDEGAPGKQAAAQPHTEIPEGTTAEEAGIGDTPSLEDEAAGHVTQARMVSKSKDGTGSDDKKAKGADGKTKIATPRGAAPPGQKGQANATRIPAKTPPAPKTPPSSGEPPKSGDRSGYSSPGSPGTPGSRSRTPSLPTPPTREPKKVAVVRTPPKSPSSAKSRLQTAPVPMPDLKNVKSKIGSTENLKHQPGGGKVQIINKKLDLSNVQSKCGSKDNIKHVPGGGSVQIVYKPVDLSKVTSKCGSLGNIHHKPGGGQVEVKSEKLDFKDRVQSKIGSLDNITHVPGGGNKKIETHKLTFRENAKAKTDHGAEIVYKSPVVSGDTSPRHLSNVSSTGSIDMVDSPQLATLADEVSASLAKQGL
factor IIa (FIIa), sequence (P01008 33-464): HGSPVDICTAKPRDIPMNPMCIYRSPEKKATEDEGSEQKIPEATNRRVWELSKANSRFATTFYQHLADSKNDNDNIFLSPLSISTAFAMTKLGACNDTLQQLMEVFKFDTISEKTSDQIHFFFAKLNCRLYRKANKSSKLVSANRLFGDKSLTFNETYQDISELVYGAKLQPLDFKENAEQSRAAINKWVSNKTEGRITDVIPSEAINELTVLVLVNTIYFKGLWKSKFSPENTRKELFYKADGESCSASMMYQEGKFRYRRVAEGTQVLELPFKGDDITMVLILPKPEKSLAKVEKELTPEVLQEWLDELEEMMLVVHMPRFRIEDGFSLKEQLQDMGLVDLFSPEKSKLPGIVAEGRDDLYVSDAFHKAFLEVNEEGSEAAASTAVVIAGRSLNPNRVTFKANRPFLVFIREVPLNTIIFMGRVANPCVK
human FXa, sequence (P01008 33-464): as above

| Substance | reactivity toward 3-OST-4 modification (in words) (3-OST-4 [1]) | anti-IIa IC50 (factor IIa (FIIa)) | anti-FXa IC50 (human FXa) | also measured |
| --- | --- | --- | --- | --- |
| GlcNS6S-GlcA-(GlcNS6S-IdoA2S)4-GlcNS6S-GlcA-pNP [12-mer NS2S6S] | not substrates |  |  |  |
| GlcNS6S-GlcA-GlcNS3S6S-IdoA2S-GlcNS6S-IdoA2S-GlcNS6S-IdoA2S-GlcNS6S-IdoA2S-GlcNS6S-IdoA2S-GlcNS6S-IdoA2S-GlcNS6S-IdoA2S-GlcNS6S-GlcA-Biotin [18-mer AXa] |  |  |  | hepatoprotection effect [2]: does not display the hepatoprotection effect |
| GlcNS6S-GlcA-GlcNS6S-GlcA2S-GlcNS3S6S-GlcA2S-GlcNS3S6S-GlcA2S-pNP [HSoligo 7] |  | lacks anti-FIIa activity; also recorded: no inhibition | 0.0795 µg/mL | extent of binding to HMGB1 relative to positive control 18-mer AXa (in words) (HMGB1): comparable to that of 18-mer AXa; fold increase in binding to HMGB-1 compared to negative control NS6S 8-mer (HMGB1): 15 fold; fold increase of anti-FXa IC50 compared to HSoligo 9 (human FXa): 3.5 fold; binding to tau, fold higher than 8-mer NS6S (tau protein): 2 fold; binding to tau, fold higher than HSoligo 4 (tau protein): 4 fold; level of binding to tau relative to 18-mer AXa (in words) (tau protein): comparable to 18-mer AXa; hepatoprotection: plasma level of alanine aminotransferase (ALT) [3]: did not find a decrease |
| GlcNS6S-GlcA-GlcNS6S-GlcA2S-GlcNS3S6S-GlcA2S-pNP [HSoligo 5] |  | no inhibition | 0.1544 µg/mL |  |
| GlcNS-(GlcA-GlcNS)5-GlcA-pNP [12-mer NS] | Lower reactivity |  |  |  |
| GlcNS-GlcA-(GlcNS-IdoA2S)4-GlcNSGlcA-pNP [12-mer NS2S] | preferably sulfates |  |  |  |
| GlcNS-GlcA-GlcNS-GlcA2S-GlcNS3S-IdoA2S-GlcNS-GlcA-pNP [HSoligo 8] |  | no inhibition | no inhibition |  |
| GlcNS-GlcA-GlcNS-GlcA2S-GlcNS-GlcA2S-pNP [6-mer substrate E] |  |  |  | sulfation by 3-OST-4 (in words) (3-OST-4 [4]): highly reactive |
| GlcNS-GlcA-GlcNS-GlcA2S-GlcNS-GlcA-pNP [6-mer substrate D] |  |  |  | sulfation by 3-OST-4 (in words) (3-OST-4 [4]): nearly quantitatively converted |
| GlcNS-GlcA-GlcNS-GlcA-GlcNS-IdoA2S-GlcNS-GlcA-pNP [8-mer substrate B] |  |  |  | sulfation by 3-OST-4 (in words) (3-OST-4 [4]): failed to sulfate |
| GlcNS-GlcA-GlcNS-IdoA2S-GlcNS-IdoA2S-GlcNS-GlcA-pNP [8-mer substrate C] |  |  |  | substrate converted to 3-O-sulfated product after 3-OST-4 modification (3-OST-4 [4]; HPLC, conversion to HSoligo 1): about 71% |

The next lines start with results.

| reactivity toward 3-OST-4 modification (in words) (3-OST-4 [1]) | anti-IIa IC50 (factor IIa (FIIa)) | anti-FXa IC50 (human FXa) | Substance | also measured |
| --- | --- | --- | --- | --- |
| not substrates |  |  | GlcNAc-(GlcA-GlcNAc)5-GlcA-pNP [12-mer NAc] |  |
| not substrates |  |  | GlcNS6S-(GlcA-GlcNS6S)5-GlcA-pNP [12-mer NS6S] |  |
|  | no inhibition | 0.3114 µg/mL | GlcNS6S-GlcA-GlcNS6S-GlcA2S-GlcNS3S6S-GlcA-pNP [HSoligo 4] | fold increase in binding to HMGB-1 compared to negative control NS6S 8-mer (HMGB1): 6 fold; fold increase of anti-FXa IC50 compared to HSoligo 9 (human FXa): 6.9 fold |
|  | no inhibition | 0.0225 µg/mL | GlcNS6S-GlcA-GlcNS6S-GlcA2S-GlcNS3S6S-IdoA2S-GlcNS-GlcA-pNP [HSoligo 9] |  |
